System: HEK-293T
Experiment: Multiplex assay against HEK293T
Format: toxicity, cell-based
Details: human
Method in brief: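 Live cells were stained at seeding with Hoechst33342, BioTracker Green Microtubule Cytoskeleton Dye, MitoTracker Red and Annexin V Alexa Fluor 680, then imaged on a CQ1 microscope at 37°C and 5% CO2 after compound addition. CellPathfinder machine-learning gating split cells into Hoechst high-intensity objects or normal cells. Normal cells were split into healthy, pyknosed or fragmented nuclei, and pyknosed cells into mitotic or apoptotic. Tubulin, mitochondrial-mass and membrane-permeability phenotypes are per cents of healthy-nucleus cells.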

[1] = 12 h, 1 µM, compound concentration 1 uM, replicate 1
[2] = 12 h, 1 µM, compound concentration 1 uM, replicate 2
[3] = 12 h, 10 µM, compound concentration 10 uM, replicate 1
[4] = 12 h, 10 µM, compound concentration 10 uM, replicate 2
[5] = 24 h, 1 µM, compound concentration 1 uM, replicate 1
[6] = 24 h, 1 µM, compound concentration 1 uM, replicate 2
[7] = 24 h, 10 µM, compound concentration 10 uM, replicate 1
[8] = 24 h, 10 µM, compound concentration 10 uM, replicate 2
[9] = 48 h, 1 µM, compound concentration 1 uM, replicate 1
[10] = 48 h, 1 µM, compound concentration 1 uM, replicate 2
[11] = 48 h, 10 µM, compound concentration 10 uM, replicate 1
[12] = 48 h, 10 µM, compound concentration 10 uM, replicate 2

With `Oc1c(CN2CCN(c3ccccn3)CC2)cc(Cl)c2cccnc12` the “Population Apoptotic (%)” value [1] was 30%, the “Population Fragmented Nuclei (%)” value [1] was 6% and the “Population Healthy Nuclei (%)” value [1] was 83%. For the same compound, the “Population Hoechst High Intensity Objects (%)” value [1] was 7%, the “Population Membrane Permeable-Phenotype (%)” value [1] was 0% and the “Population Mitochondria Different-Phenotype (%)” value [1] was 44%. For the same compound, the “Population Mitotic Cells (%)” value [1] was 70%, the “Population Normal (%)” value [1] was 92% and the “Population Pyknosed Nuclei (%)” value [1] was 10%. For the same compound, the “Population Tubulin-Different-Phenotype (%)” value [1] was 34%, the “Total Cell Count” value [1] was 424 and the “Population Apoptotic (%)” value [2] was 45%. For the same compound, the “Population Fragmented Nuclei (%)” value [2] was 5%, the “Population Healthy Nuclei (%)” value [2] was 80% and the “Population Mitochondria Different-Phenotype (%)” value [2] was 59%. For the same compound, the “Population Mitotic Cells (%)” value [2] was 54%, the “Population Pyknosed Nuclei (%)” value [2] was 13% and the “Population Tubulin-Different-Phenotype (%)” value [2] was 20%. The “Total Cell Count” value [2] was 354, the “Population Apoptotic (%)” value [3] was 71% and the “Population Fragmented Nuclei (%)” value [3] was 16%. For the same compound, the “Population Healthy Nuclei (%)” value [3] was 64%, the “Population Hoechst High Intensity Objects (%)” value [3] was 11% and the “Population Membrane Permeable-Phenotype (%)” value [3] was 0%. The “Population Mitochondria Different-Phenotype (%)” value [3] was 64%, the “Population Mitotic Cells (%)” value [3] was 28% and the “Population Normal (%)” value [3] was 88%. For the same compound, the “Population Pyknosed Nuclei (%)” value [3] was 18%, the “Population Tubulin-Different-Phenotype (%)” value [3] was 20% and the “Total Cell Count” value [3] was 197. The “Population Apoptotic (%)” value [4] was 73%, the “Population Fragmented Nuclei (%)” value [4] was 18% and the “Population Healthy Nuclei (%)” value [4] was 69%. For the same compound, the “Population Hoechst High Intensity Objects (%)” value [4] was 6%, the “Population Mitochondria Different-Phenotype (%)” value [4] was 70% and the “Population Mitotic Cells (%)” value [4] was 26%. The “Population Normal (%)” value [4] was 93%, the “Population Pyknosed Nuclei (%)” value [4] was 12% and the “Population Tubulin-Different-Phenotype (%)” value [4] was 32%. For the same compound, the “Total Cell Count” value [4] was 327, the “Population Apoptotic (%)” value [5] was 34% and the “Population Fragmented Nuclei (%)” value [5] was 6%. The “Population Healthy Nuclei (%)” value [5] was 84%, the “Population Hoechst High Intensity Objects (%)” value [5] was 3% and the “Population Membrane Permeable-Phenotype (%)” value [5] was 0%. For the same compound, the “Population Mitochondria Different-Phenotype (%)” value [5] was 22%, the “Population Mitotic Cells (%)” value [5] was 65% and the “Population Normal (%)” value [5] was 96%. The “Population Pyknosed Nuclei (%)” value [5] was 9%, the “Population Tubulin-Different-Phenotype (%)” value [5] was 23% and the “Total Cell Count” value [5] was 529. For the same compound, the “Population Apoptotic (%)” value [6] was 33%, the “Population Fragmented Nuclei (%)” value [6] was 7% and the “Population Mitochondria Different-Phenotype (%)” value [6] was 40%. For the same compound, the “Population Mitotic Cells (%)” value [6] was 66%, the “Population Pyknosed Nuclei (%)” value [6] was 8% and the “Population Tubulin-Different-Phenotype (%)” value [6] was 13%. For the same compound, the “Total Cell Count” value [6] was 427, the “Population Apoptotic (%)” value [7] was 93% and the “Population Fragmented Nuclei (%)” value [7] was 18%. The “Population Healthy Nuclei (%)” value [7] was 65%, the “Population Hoechst High Intensity Objects (%)” value [7] was 13% and the “Population Membrane Permeable-Phenotype (%)” value [7] was 1%. For the same compound, the “Population Mitochondria Different-Phenotype (%)” value [7] was 65%, the “Population Mitotic Cells (%)” value [7] was 6% and the “Population Normal (%)” value [7] was 86%. The “Population Pyknosed Nuclei (%)” value [7] was 15%, the “Population Tubulin-Different-Phenotype (%)” value [7] was 19% and the “Total Cell Count” value [7] was 227. For the same compound, the “Population Apoptotic (%)” value [8] was 81%, the “Population Fragmented Nuclei (%)” value [8] was 21% and the “Population Healthy Nuclei (%)” value [8] was 63%. For the same compound, the “Population Hoechst High Intensity Objects (%)” value [8] was 7%, the “Population Mitochondria Different-Phenotype (%)” value [8] was 78% and the “Population Mitotic Cells (%)” value [8] was 18%. The “Population Normal (%)” value [8] was 92%, the “Population Tubulin-Different-Phenotype (%)” value [8] was 34% and the “Total Cell Count” value [8] was 354. For the same compound, the “Population Apoptotic (%)” value [9] was 29%, the “Population Fragmented Nuclei (%)” value [9] was 12% and the “Population Healthy Nuclei (%)” value [9] was 80%. For the same compound, the “Population Hoechst High Intensity Objects (%)” value [9] was 3%, the “Population Membrane Permeable-Phenotype (%)” value [9] was 0% and the “Population Mitochondria Different-Phenotype (%)” value [9] was 22%. For the same compound, the “Population Mitotic Cells (%)” value [9] was 70%, the “Population Normal (%)” value [9] was 96% and the “Population Pyknosed Nuclei (%)” value [9] was 6%. For the same compound, the “Population Tubulin-Different-Phenotype (%)” value [9] was 16%, the “Total Cell Count” value [9] was 689 and the “Population Apoptotic (%)” value [10] was 31%. For the same compound, the “Population Fragmented Nuclei (%)” value [10] was 10%, the “Population Healthy Nuclei (%)” value [10] was 83% and the “Population Mitochondria Different-Phenotype (%)” value [10] was 17%. For the same compound, the “Population Mitotic Cells (%)” value [10] was 68%, the “Population Pyknosed Nuclei (%)” value [10] was 5% and the “Population Tubulin-Different-Phenotype (%)” value [10] was 10%. For the same compound, the “Total Cell Count” value [10] was 518, the “Population Apoptotic (%)” value [11] was 83% and the “Population Fragmented Nuclei (%)” value [11] was 23%. For the same compound, the “Population Healthy Nuclei (%)” value [11] was 44%, the “Population Hoechst High Intensity Objects (%)” value [11] was 25% and the “Population Membrane Permeable-Phenotype (%)” value [11] was 0%. For the same compound, the “Population Mitochondria Different-Phenotype (%)” value [11] was 60%, the “Population Mitotic Cells (%)” value [11] was 16% and the “Population Normal (%)” value [11] was 74%. For the same compound, the “Population Pyknosed Nuclei (%)” value [11] was 31%, the “Population Tubulin-Different-Phenotype (%)” value [11] was 30% and the “Total Cell Count” value [11] was 204. The “Population Apoptotic (%)” value [12] was 94%, the “Population Fragmented Nuclei (%)” value [12] was 28% and the “Population Healthy Nuclei (%)” value [12] was 49%. For the same compound, the “Population Hoechst High Intensity Objects (%)” value [12] was 14%, the “Population Mitochondria Different-Phenotype (%)” value [12] was 81% and the “Population Mitotic Cells (%)” value [12] was 5%. The “Population Normal (%)” value [12] was 85%, the “Population Pyknosed Nuclei (%)” value [12] was 22% and the “Population Tubulin-Different-Phenotype (%)” value [12] was 42%. The “Total Cell Count” value [12] was 295.
